According to ChEMBL document CHEMBL1765017, “Homoisoflavonoids: natural scaffolds with potent and selective monoamine oxidase-B inhibition properties” (J Med Chem, 2011):

Columns and labels:
[1] = molecular target: T1, Amine oxidase [flavin-containing] B (Homo sapiens, UniProt P27338); experiment: biochemical; format: cell-based, BTI-TN-5B1-4
T1 sequence (P27338 whole entry): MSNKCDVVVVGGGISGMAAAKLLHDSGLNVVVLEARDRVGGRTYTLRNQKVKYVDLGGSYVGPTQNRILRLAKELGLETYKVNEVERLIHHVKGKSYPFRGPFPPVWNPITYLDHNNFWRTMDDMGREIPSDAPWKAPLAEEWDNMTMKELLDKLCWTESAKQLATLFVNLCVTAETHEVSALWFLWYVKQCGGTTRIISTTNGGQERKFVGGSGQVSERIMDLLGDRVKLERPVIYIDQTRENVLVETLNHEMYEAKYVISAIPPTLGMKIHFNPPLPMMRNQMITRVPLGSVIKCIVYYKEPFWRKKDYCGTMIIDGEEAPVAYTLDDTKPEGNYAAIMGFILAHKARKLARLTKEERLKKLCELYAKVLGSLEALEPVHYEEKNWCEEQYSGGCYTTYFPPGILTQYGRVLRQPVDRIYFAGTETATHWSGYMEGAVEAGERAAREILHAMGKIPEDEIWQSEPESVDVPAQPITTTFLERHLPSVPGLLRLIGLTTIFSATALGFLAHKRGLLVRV

[2] = molecular target: T2, Amine oxidase [flavin-containing] A (Homo sapiens, UniProt P21397); experiment: Inhibition of human recombinant MAO-A expressed in baculovirus infected BTI-TN-5B1-4 insect sells assessed as hydrogen peroxide production at 100 uM by fluorimetric method; conditions: for inhibition (INH): human, bti-tn-5b1-4, 100 µM; for inhibition at 100 µM: BTI-TN-5B1-4, human
T2 sequence (P21397 whole entry): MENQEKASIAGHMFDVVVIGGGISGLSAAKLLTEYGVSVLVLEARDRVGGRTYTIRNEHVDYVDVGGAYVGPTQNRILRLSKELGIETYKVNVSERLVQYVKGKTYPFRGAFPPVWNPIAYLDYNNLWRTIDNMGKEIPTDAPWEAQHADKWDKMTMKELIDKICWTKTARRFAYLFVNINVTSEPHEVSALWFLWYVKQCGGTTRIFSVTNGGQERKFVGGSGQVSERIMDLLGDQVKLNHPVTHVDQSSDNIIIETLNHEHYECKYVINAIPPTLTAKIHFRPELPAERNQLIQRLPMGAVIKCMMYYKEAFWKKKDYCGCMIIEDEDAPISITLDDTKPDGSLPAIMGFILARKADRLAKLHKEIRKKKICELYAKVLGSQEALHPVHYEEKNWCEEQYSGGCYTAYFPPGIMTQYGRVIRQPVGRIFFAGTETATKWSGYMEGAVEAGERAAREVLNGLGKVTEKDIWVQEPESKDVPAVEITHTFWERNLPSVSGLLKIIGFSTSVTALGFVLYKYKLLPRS
How it was run: (§1)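 Microsomal human MAO-A or MAO-B from BTI-TN-5B1-4 insect cells infected with recombinant baculovirus carrying the isoform cDNA. p-Tyramine was the substrate for both isoforms. H2O2 production was detected fluorimetrically with the Amplex Red reagent. Compounds were checked for direct reaction with Amplex Red. Highest concentrations tested were 100 μM, or 1 mM for some compounds.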

[3] = molecular target: T1, Amine oxidase [flavin-containing] B; experiment: Inhibition of human recombinant MAO-B expressed in baculovirus infected BTI-TN-5B1-4 insect sells assessed as hydrogen peroxide production at 100 uM by fluorimetric method; conditions: for inhibition at 100 µM: BTI-TN-5B1-4, human; for inhibition (INH): human, bti-tn-5b1-4, 100 µM
How it was run: as §1

Homo sapiens = organism: Homo sapiens; experiment: Selectivity index, ratio of IC50 for human MAO-A to IC50 for human MAO-B
How it was run: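 SI = IC50(hMAO-A)/IC50(hMAO-B). IC50s come from the Amplex Red fluorimetric assay of H2O2 from p-tyramine using baculovirus-expressed human isoforms, mean ± SEM of five experiments.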

[4] = molecular target: T2, Amine oxidase [flavin-containing] A; experiment: Inhibition of human recombinant MAO-A expressed in baculovirus infected BTI-TN-5B1-4 insect sells assessed as hydrogen peroxide production by fluorimetric method
[5] = molecular target: T2, Amine oxidase [flavin-containing] A; experiment: Inhibition of human recombinant MAO-A expressed in baculovirus infected BTI-TN-5B1-4 insect sells assessed as hydrogen peroxide production at 500 uM by fluorimetric method; conditions: BTI-TN-5B1-4, human
How it was run: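 Microsomal hMAO-A from insect cells (BTI-TN-5B1-4) infected with recombinant baculovirus carrying the hMAO-A cDNA. Fluorimetric Amplex Red assay measures H2O2 formed from p-tyramine, the substrate. Percent inhibition is expressed against control activity, given as pmol p-tyramine oxidised per min. Mean ± SEM of five experiments.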

[6] = molecular target: T1, Amine oxidase [flavin-containing] B; experiment: Inhibition of human recombinant MAO-B expressed in baculovirus infected BTI-TN-5B1-4 insect sells assessed as hydrogen peroxide production at 1 mM by fluorimetric method; conditions: bti-tn-5b1-4, 1000 µM
How it was run: as §1

[7] = molecular target: T2, Amine oxidase [flavin-containing] A; experiment: Inhibition of human recombinant MAO-A expressed in baculovirus infected BTI-TN-5B1-4 insect sells assessed as hydrogen peroxide production at 500 uM measured after repeated washing by fluorimetric method; conditions: BTI-TN-5B1-4, human
How it was run: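 Microsomal hMAO-A from insect cells infected with recombinant baculovirus. After exposure to inhibitor, the enzyme was washed repeatedly by centrifugation-ultrafiltration. Remaining activity was then read by Amplex Red fluorescence as H2O2 formed from p-tyramine. Percent inhibition is compared with before washing by ANOVA/Dunnett's. Mean ± SEM, n = 5.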

[8] = molecular target: T2, Amine oxidase [flavin-containing] A; experiment: Inhibition of human recombinant MAO-A expressed in baculovirus infected BTI-TN-5B1-4 insect sells assessed as hydrogen peroxide production at 50 uM measured after repeated washing by fluorimetric method; conditions: BTI-TN-5B1-4, human
[9] = molecular target: T1, Amine oxidase [flavin-containing] B; experiment: Inhibition of human recombinant MAO-B expressed in baculovirus infected BTI-TN-5B1-4 insect sells assessed as hydrogen peroxide production at 10 nM by fluorimetric method; conditions: BTI-TN-5B1-4, human
[10] = molecular target: T2, Amine oxidase [flavin-containing] A; experiment: Inhibition of human recombinant MAO-A expressed in baculovirus infected BTI-TN-5B1-4 insect sells assessed as hydrogen peroxide production at 50 uM by fluorimetric method; conditions: BTI-TN-5B1-4, human
[11] = molecular target: T1, Amine oxidase [flavin-containing] B; experiment: Inhibition of human recombinant MAO-B expressed in baculovirus infected BTI-TN-5B1-4 insect sells assessed as hydrogen peroxide production at 10 nM measured after repeated washing by fluorimetric method; conditions: BTI-TN-5B1-4, human

Compound | IC50 [1] [nM] | inhibition (INH) [2] | also measured
O=C1c2ccccc2OCC1Cc1ccc(Cl)cc1 (stereo unspecified) | 7370 | Not Active | –
COc1ccc(/C=C2\COc3ccccc3C2=O)c(OC)c1OC | 1310 | Not Active | –
O=C1/C(=C/c2ccc(O)cc2)COc2ccccc21 | 55.4 | Not Active | –
COc1ccc(/C=C2\COc3ccccc3C2=O)cc1 | 58.9 | Not Active | –
COc1ccc(/C=C2\COc3cc(OC)cc(OC)c3C2=O)cc1 | 1570 | Not Active | –
O=c1c(Cc2ccc(Cl)cc2)coc2cc(Cl)cc(Cl)c12 | 439 | – | inhibition at 100 µM [2]: 40%
O=C1/C(=C/c2ccc(Cl)cc2)COc2ccccc21 | 154 | Not Active | –
O=C1/C(=C/c2ccc(Cl)cc2)COc2ccc(Cl)cc21 | 31.8 | Not Active | –
CN(C)c1ccc(/C=C2\COc3ccccc3C2=O)cc1 | 8.51 | Not Active | –
O=C1/C(=C/c2ccccc2)COc2ccc(Cl)cc21 | 331 | Not Active | –
COc1ccc(/C=C2\COc3ccccc3C2=O)c(OC)c1 | 248 | Not Active | –
O=c1c(Cc2ccc(O)cc2)coc2ccccc12 | – | Not Active | inhibition at 100 µM [3]: 40%
Nc1ccc(/C=C2\COc3ccccc3C2=O)cc1 | 879 | Not Active | –
O=c1c(Cc2ccc(Cl)cc2)coc2ccccc12 | – | Not Active | inhibition (INH) [3]: Not Active
O=C1c2c(Cl)cc(Cl)cc2OCC1Cc1ccc(Cl)cc1 (stereo unspecified) | 4590 | Not Active | –
COc1ccc(/C=C2\COc3ccccc3C2=O)cc1O | 477 | Not Active | –
COc1ccc(Cc2coc3ccccc3c2=O)cc1 | 21600 | Not Active | –
O=c1c(Cc2ccccc2)coc2ccccc12 | – | Not Active | inhibition (INH) [3]: Not Active

Compound | IC50 [1] [nM] | inhibition (INH) [2] | also measured
COc1cccc(/C=C2\COc3ccccc3C2=O)c1OC | 1920 | Not Active | –
Nc1cc(/C=C2\COc3ccccc3C2=O)ccc1O | 484 | – | Ratio IC50 (Homo sapiens): 3; IC50 [4]: 1.44 µM
O=c1c(Cc2ccc(Cl)cc2)coc2ccc(Cl)cc12 | – | Not Active | inhibition at 100 µM [3]: 40%
O=C1/C(=C/c2ccc(Cl)cc2)COc2cc(Cl)cc(Cl)c21 | 13 | Not Active | –
COc1cc(/C=C2\COc3ccccc3C2=O)ccc1O | 104 | – | inhibition at 100 µM [2]: 40%
O=C1/C(=C/c2ccccc2)COc2ccccc21 | 480 | Not Active | –
O=C(O)c1cc(/C=C2\COc3ccccc3C2=O)ccc1O | – | Not Active | inhibition (INH) [3]: Not Active
O=C1c2ccccc2OCC1Cc1ccc(O)cc1 (stereo unspecified) | – | Not Active | inhibition at 100 µM [3]: 40%
O=C(NCCN1CCOCC1)c1ccc(Cl)cc1 [MOCLOBEMIDE] | – | – | inhibition at 500 µM [5]: 86%; inhibition (INH) [6]: Not Active; inhibition at 500 µM [7]: 11.4%
O=C1c2ccccc2OCC1Cc1ccccc1 (stereo unspecified) | 58500 | Not Active | –
CC(=O)Nc1ccc(/C=C2\COc3ccccc3C2=O)cc1 | 1060 | – | Ratio IC50 (Homo sapiens): 2; IC50 [4]: 2.1 µM
COc1ccc(Cc2coc3cc(OC)cc(OC)c3c2=O)cc1 | – | Not Active | inhibition at 100 µM [3]: 40%
O=C1/C(=C/c2ccc(O)c([N+](=O)[O-])c2)COc2ccccc21 | 491 | Not Active | –
O=C1/C(=C/c2ccc(O)c(O)c2)COc2ccccc21 | 141 | – | Ratio IC50 (Homo sapiens): 34; IC50 [4]: 4.74 µM
O=C1/C(=C/c2ccc(O)cc2)COc2cc(O)cc(O)c21 | 8.61 | – | inhibition at 50 µM [8]: 61.8%; inhibition at 0.01 µM [9]: 48.7%; inhibition at 50 µM [10]: 68.3%; Ratio IC50 (Homo sapiens): 1330; inhibition at 0.01 µM [11]: 36.2%; IC50 [4]: 11.5 µM
O=C1c2cc(Cl)ccc2OCC1Cc1ccc(Cl)cc1 (stereo unspecified) | 3070 | Not Active | –
COc1cc(/C=C2\COc3ccccc3C2=O)cc(OC)c1OC | 20700 | Not Active | –
COc1ccc(/C=C2\COc3ccccc3C2=O)c(O)c1 | 1330 | – | inhibition at 100 µM [2]: 40%
